Experimental data taken from ChEMBL document CHEMBL1926577, “Novel 1,3,4-heterodiazole analogues: synthesis and in-vitro antitumor activity” (2012).

How the values were obtained:
Format in all cases: functional
CCRF-CEM = assay: Growth inhibition of human CCRF-CEM cells at 10 uM after 48 hrs by coulter counter method; conditions: read-out: GI
Procedure, shortened: (§1)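 NCI 60-cell-line panel, single dose. Compound dissolved first in DMSO, then diluted in phosphate-buffered saline so that every final dilution held under 1% DMSO. Duplicate wells received cells at 6 × 10⁴ cells/ml. Controls held PBS/DMSO at the same dilution. Plates were incubated 48 h at 37 °C under 5% CO₂. Cells were then diluted 10-fold in saline and counted on a Coulter counter, with counts corrected for the dilution. Results are given as percent growth inhibition.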

HL-60(TB) = assay: Growth inhibition of human HL-60(TB) cells at 10 uM after 48 hrs by coulter counter method; conditions: HL-60, 48 h, read-out: GI
Procedure, shortened: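 Single-dose screen on the NCI 60-line panel (leukemia subpanel). Compound is dissolved in DMSO and diluted in PBS, with final DMSO below 1%. Duplicate wells hold 6 × 10⁴ cells/ml at 37 °C, 5% CO₂, for 48 h. Cells are counted by Coulter counter after 10-fold saline dilution. Read-out is percent growth versus PBS/DMSO controls, expressed as % growth inhibition.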

K562 = assay: Growth inhibition of human K562 cells at 10 uM after 48 hrs by coulter counter method; conditions: K562, 48 h, read-out: GI; procedure, shortened: as §1
MOLT-4 = assay: Growth inhibition of human MOLT4 cells at 10 uM after 48 hrs by coulter counter method; conditions: MOLT-4, 48 h, read-out: GI; procedure, shortened: as §1
RPMI-8226 = assay: Growth inhibition of human RPMI8226 cells at 10 uM after 48 hrs by coulter counter method; conditions: RPMI-8226, 48 h, read-out: GI; procedure, shortened: as §1
SR = assay: Growth inhibition of human SR cells at 10 uM after 48 hrs by coulter counter method; conditions: read-out: GI; procedure, shortened: as §1
A549 = assay: Growth inhibition of human A549 cells at 10 uM after 48 hrs by coulter counter method; conditions: A549, 48 h, read-out: GI; procedure, shortened: as §1
EKVX = assay: Growth inhibition of human EKVX cells at 10 uM after 48 hrs by coulter counter method; conditions: read-out: GI; procedure, shortened: as §1
NCI-H226 = assay: Growth inhibition of human NCI-H226 cells at 10 uM after 48 hrs by coulter counter method; conditions: NCI-H226, 48 h, read-out: GI; procedure, shortened: as §1
NCI-H23 = assay: Growth inhibition of human NCI-H23 cells at 10 uM after 48 hrs by coulter counter method; conditions: NCI-H23, 48 h, read-out: GI; procedure, shortened: as §1
NCI-H322M = assay: Growth inhibition of human NCI-H322M cells at 10 uM after 48 hrs by coulter counter method; conditions: read-out: GI; procedure, shortened: as §1
NCI-H522 = assay: Growth inhibition of human NCI-H522 cells at 10 uM after 48 hrs by coulter counter method; conditions: NCI-H522, 48 h, read-out: GI; procedure, shortened: as §1
HCT-116 = assay: Growth inhibition of human HCT116 cells at 10 uM after 48 hrs by coulter counter method; conditions: HCT-116, 48 h, read-out: GI; procedure, shortened: as §1
HCT-15 = assay: Growth inhibition of human HCT15 cells at 10 uM after 48 hrs by coulter counter method; conditions: HCT-15, 48 h, read-out: GI; procedure, shortened: as §1
HT-29 = assay: Growth inhibition of human HT-29 cells at 10 uM after 48 hrs by coulter counter method; conditions: HT-29, 48 h, read-out: GI; procedure, shortened: as §1
KM12 = assay: Growth inhibition of human KM12 cells at 10 uM after 48 hrs by coulter counter method; conditions: KM12, 48 h, read-out: GI; procedure, shortened: as §1
SF-268 = assay: Growth inhibition of human SF268 cells at 10 uM after 48 hrs by coulter counter method; conditions: SF-268, 48 h, read-out: GI; procedure, shortened: as §1
SF-295 = assay: Growth inhibition of human SF295 cells at 10 uM after 48 hrs by coulter counter method; conditions: SF-295, 48 h, read-out: GI; procedure, shortened: as §1
SNB-19 = assay: Growth inhibition of human SNB19 cells at 10 uM after 48 hrs by coulter counter method; conditions: SNB-19, 48 h, read-out: GI; procedure, shortened: as §1
SNB-75 = assay: Growth inhibition of human SNB75 cells at 10 uM after 48 hrs by coulter counter method; conditions: SNB-75, 48 h, read-out: GI; procedure, shortened: as §1
U-251 = assay: Growth inhibition of human U251 cells at 10 uM after 48 hrs by coulter counter method; conditions: U-251, 48 h, read-out: GI; procedure, shortened: as §1
LOX IMVI = assay: Growth inhibition of human LOXIMVI cells at 10 uM after 48 hrs by coulter counter method; conditions: read-out: GI; procedure, shortened: as §1
Malme-3M = assay: Growth inhibition of human MALME-3M cells at 10 uM after 48 hrs by coulter counter method; conditions: read-out: GI; procedure, shortened: as §1
M14 = assay: Growth inhibition of human M14 cells at 10 uM after 48 hrs by coulter counter method; conditions: M14, 48 h, read-out: GI; procedure, shortened: as §1
MDA-MB-435 = assay: Growth inhibition of human MDA-MB-435 cells at 10 uM after 48 hrs by coulter counter method; conditions: MDA-MB-435, 48 h, read-out: GI; procedure, shortened: as §1
SK-MEL-2 = assay: Growth inhibition of human SK-MEL-2 cells at 10 uM after 48 hrs by coulter counter method; conditions: SK-MEL-2, 48 h, read-out: GI; procedure, shortened: as §1
SK-MEL-28 = assay: Growth inhibition of human SK-MEL-28 cells at 10 uM after 48 hrs by coulter counter method; conditions: SK-MEL-28, 48 h, read-out: GI; procedure, shortened: as §1
SK-MEL-5 = assay: Growth inhibition of human SK-MEL-5 cells at 10 uM after 48 hrs by coulter counter method; conditions: SK-MEL-5, 48 h, read-out: GI; procedure, shortened: as §1
UACC-257 = assay: Growth inhibition of human UACC257 cells at 10 uM after 48 hrs by coulter counter method; conditions: UACC-257, 48 h, read-out: GI; procedure, shortened: as §1
UACC-62 = assay: Growth inhibition of human UACC62 cells at 10 uM after 48 hrs by coulter counter method; conditions: UACC-62, 48 h, read-out: GI; procedure, shortened: as §1
IGROV-1 = assay: Growth inhibition of human IGROV1 cells at 10 uM after 48 hrs by coulter counter method; conditions: IGROV-1, 48 h, read-out: GI; procedure, shortened: as §1
OVCAR-8 = assay: Growth inhibition of human OVCAR8 cells at 10 uM after 48 hrs by coulter counter method; conditions: OVCAR-8, 48 h, read-out: GI; procedure, shortened: as §1
NCI/ADR-RES = assay: Growth inhibition of human NCI/ADR-RES cells at 10 uM after 48 hrs by coulter counter method; conditions: read-out: GI; procedure, shortened: as §1
786-0 = assay: Growth inhibition of human 786-0 cells at 10 uM after 48 hrs by coulter counter method; conditions: 786-0, 48 h, read-out: GI; procedure, shortened: as §1
A498 = assay: Growth inhibition of human A498 cells at 10 uM after 48 hrs by coulter counter method; conditions: A498, 48 h, read-out: GI; procedure, shortened: as §1
ACHN = assay: Growth inhibition of human ACHN cells at 10 uM after 48 hrs by coulter counter method; conditions: read-out: GI; procedure, shortened: as §1
CAKI-1 = assay: Growth inhibition of human Caki1 cells at 10 uM after 48 hrs by coulter counter method; conditions: CAKI-1, 48 h, read-out: GI; procedure, shortened: as §1
SN12C = assay: Growth inhibition of human SN12C cells at 10 uM after 48 hrs by coulter counter method; conditions: read-out: GI; procedure, shortened: as §1
TK-10 = assay: Growth inhibition of human TK10 cells at 10 uM after 48 hrs by coulter counter method; conditions: TK-10, 48 h, read-out: GI; procedure, shortened: as §1
UO-31 = assay: Growth inhibition of human UO31 cells at 10 uM after 48 hrs by coulter counter method; conditions: UO-31, 48 h, read-out: GI; procedure, shortened: as §1
PC-3 = assay: Growth inhibition of human PC3 cells at 10 uM after 48 hrs by coulter counter method; conditions: PC-3, 48 h, read-out: GI; procedure, shortened: as §1
MCF7 = assay: Growth inhibition of human MCF7 cells at 10 uM after 48 hrs by coulter counter method; conditions: MCF7, 48 h, read-out: GI; procedure, shortened: as §1
BT-549 = assay: Growth inhibition of human BT549 cells at 10 uM after 48 hrs by coulter counter method; conditions: BT-549, 48 h, read-out: GI; procedure, shortened: as §1
T47D = assay: Growth inhibition of human T47D cells at 10 uM after 48 hrs by coulter counter method; conditions: read-out: GI; procedure, shortened: as §1
MDA-MB-468 = assay: Growth inhibition of human MDA-MB-468 cells at 10 uM after 48 hrs by coulter counter method; conditions: MDA-MB-468, 48 h, read-out: GI; procedure, shortened: as §1

Measured: inhibition of growth at 10 µM

O=C1CN2N=C(c3ccccc3)OC2=N1
14.7%: SF-295
21.2%: CAKI-1
10.9%: A498
< 10%: CCRF-CEM | HL-60(TB) | K562 | MOLT-4 | RPMI-8226 | SR | A549 | EKVX | NCI-H226 | NCI-H23 | NCI-H322M | NCI-H522 | HCT-116 | HCT-15 | HT-29 | KM12 | SF-268 | SNB-19 | SNB-75 | U-251 | LOX IMVI | Malme-3M | M14 | MDA-MB-435 | SK-MEL-2 | SK-MEL-28 | SK-MEL-5 | UACC-257 | UACC-62 | IGROV-1 | OVCAR-8 | NCI/ADR-RES | 786-0 | ACHN | SN12C | TK-10 | PC-3 | MCF7 | BT-549 | T47D | MDA-MB-468
20.4%: UO-31

O=C1N=C2OC(c3ccc(Cl)cc3)=NN2C1=O
11.7%: UO-31
12.1%: SR
< 10%: CCRF-CEM | MOLT-4 | A549 | EKVX | NCI-H226 | NCI-H23 | NCI-H322M | NCI-H522 | HCT-116 | HCT-15 | HT-29 | KM12 | SF-268 | SF-295 | SNB-19 | SNB-75 | U-251 | LOX IMVI | Malme-3M | M14 | MDA-MB-435 | SK-MEL-2 | SK-MEL-28 | SK-MEL-5 | UACC-257 | UACC-62 | IGROV-1 | OVCAR-8 | NCI/ADR-RES | 786-0 | A498 | ACHN | CAKI-1 | SN12C | TK-10 | PC-3 | MCF7 | BT-549 | T47D | MDA-MB-468
13.6%: K562
15%: HL-60(TB)

NC1=CC(N)=NC2SC(c3ccc(Cl)cc3)=NN12 (stereo not drawn)
20.6%: MOLT-4
< 10%: CCRF-CEM | A549 | EKVX | NCI-H23 | NCI-H322M | HCT-116 | HCT-15 | KM12 | SF-268 | SF-295 | SNB-19 | SNB-75 | U-251 | LOX IMVI | Malme-3M | M14 | MDA-MB-435 | SK-MEL-5 | UACC-257 | UACC-62 | OVCAR-8 | NCI/ADR-RES | 786-0 | A498 | ACHN | CAKI-1 | SN12C | TK-10 | MCF7 | BT-549 | T47D | MDA-MB-468
19.9%: SR | NCI-H522
14.3%: PC-3
27.5%: SK-MEL-2
21.9%: UO-31
26.9%: K562
22.3%: IGROV-1
34.1%: HL-60(TB)
17.4%: SK-MEL-28
11.8%: HT-29
13.1%: NCI-H226
